# Test results from ChEMBL document CHEMBL1122953, “Synthesis and antiarrhythmic and parasympatholytic properties of substituted phenols. 3. Modifications to the linkage region (region 3)” (1985).
# The source made the active and inactive calls. The rule behind the calls is not given here.
# What was measured:
# Canis familiaris [1] = species on record: Canis familiaris; experiment: Antiarrhythmic activity estimated by using the ouabain intoxicated dog model and the active dose of base in ouabain dog was reported.; format: functional, Canis lupus familiaris, Heart
# In short: (§1)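 Dogs; ECG lead II recorded. Ouabain given iv as boluses of 40 µg/kg, then 20 µg/kg 30 min later, then 10 µg/kg every 15 min until a stable ventricular arrhythmia (>95% ectopic ventricular complexes) persisted 15 min. Test drug infused iv at 0.5 mg/kg per min until normal sinus rhythm held at least 10 min. Active dose is the mean of experiments ± SEM.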
# Cavia porcellus = species on record: Cavia porcellus; experiment: Parasympatholytic activity and the % inhibition of guinea pig ileum contractile force at 4 mg/L of base was reported.; format: functional
# In short: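 Isolated guinea pig ileum, electrically stimulated so contraction comes from acetylcholine released by postganglionic parasympathetic nerves. After about 60 min equilibration, tension was measured just before and during the steady-state response to drug at 4 mg/L. Result is % inhibition of contractile force.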
# Canis familiaris [2] = species on record: Canis familiaris; experiment: Antiarrhythmic activity estimated by using the ouabain intoxicated dog model and the active dose of base in ouabain dog was reported; Not effective; format: functional, organism-based; settings: Canis lupus familiaris; Heart; in short: as §1
# Canis familiaris [3] = experiment: Antiarrhythmic activity estimated by using the ouabain intoxicated dog model and the active dose of base in ouabain dog was reported. at a dose of 10 mg/kg; Not effective; format: functional, organism-based; set-up: dose 10 mg/kg; settings: Canis lupus familiaris, Heart; in short: as §1
# Canis familiaris [4] = experiment: Antiarrhythmic activity estimated by using the ouabain intoxicated dog model and the active dose of base in ouabain dog was reported at a dose of 20 mg/kg; Not effective; format: functional, organism-based; set-up: dose 20 mg/kg; settings: Canis lupus familiaris, Heart; in short: as §1
# Canis familiaris [5] = species on record: Canis familiaris; experiment: Dose at which ouabain dog failed to produce normal sinus rhythm; format: functional, Canis lupus familiaris; in short: as §1
# Canis familiaris [6] = species on record: Canis familiaris; experiment: Dose at which ouabain dog caused ventricular flutter; format: functional, Canis lupus familiaris, Heart; in short: as §1
compound,measurement,setting,value
Cc1cccc(C)c1C(=O)Nc1cc(CN2CCCC2)c(O)c(CN2CCCC2)c1,Dose,Canis familiaris [1],3.2 mg/kg
Cl.Oc1c(CN2CCCC2)cc(OCc2ccccc2)cc1CN1CCCC1,Inhibition,Cavia porcellus,62%
same,Dose,Canis familiaris [1],2 mg/kg
Cl.Oc1c(CN2CCCC2)cc(Cc2ccccc2)cc1CN1CCCC1,Inhibition,Cavia porcellus,14.3%
same,DOSE,Canis familiaris [2],inactive
O=C(c1cc(CN2CCCC2)c(O)c(CN2CCCC2)c1)c1cc(CN2CCCC2)c(O)c(CN2CCCC2)c1,DOSE,Canis familiaris [3],inactive
CC(C)N(CCC(C(N)=O)(c1ccccc1)c1ccccn1)C(C)C (configuration not stated) [DISOPYRAMIDE],Inhibition,Cavia porcellus,81%
same,Dose,Canis familiaris [1],4.4 mg/kg
O=C(Nc1ccccc1)c1cc(CN2CCCC2)c(O)c(CN2CCCC2)c1,Inhibition,Cavia porcellus,31%
same,Dose,Canis familiaris [1],2.8 mg/kg
O=S(=O)(Nc1cc(CN2CCCC2)c(O)c(CN2CCCC2)c1)c1ccccc1,Dose,Canis familiaris [1],10 mg/kg
O=C(Nc1cc(CN2CCOCC2)c(O)c(CN2CCOCC2)c1)c1ccccc1,Dose,Canis familiaris [1],16.5 mg/kg
CCN(CC)CCNC(=O)c1ccc(N)cc1.Cl [PROCAINAMIDE HYDROCHLORIDE],Inhibition,Cavia porcellus,0%
same,Dose,Canis familiaris [1],29 mg/kg
O=C(c1ccccc1)c1cc(CN2CCCC2)c(O)c(CN2CCCC2)c1,Inhibition,Cavia porcellus,9%
same,Dose,Canis familiaris [1],2.4 mg/kg
Cc1cccc(C)c1NC(=O)c1cc(CN2CCCC2)c(O)c(CN2CCCC2)c1,Dose,Canis familiaris [1],4.5 mg/kg
O=C(Nc1ccccc1)Nc1cc(CN2CCCC2)c(O)c(CN2CCCC2)c1,Dose,Canis familiaris [1],3.6 mg/kg
COc1ccc(C(=O)c2cc(CN3CCCC3)c(O)c(CN3CCCC3)c2)cc1,Inhibition,Cavia porcellus,12%
same,Dose,Canis familiaris [1],4.5 mg/kg
O=C(Nc1nccs1)c1cc(CN2CCCC2)c(O)c(CN2CCCC2)c1,DOSE,Canis familiaris [4],inactive
C=C[C@H]1CN2CC[C@H]1C[C@@H]2[C@@H](O)c1ccnc2ccc(OC)cc12 [QUINIDINE],Inhibition,Cavia porcellus,62%
same,Dose,Canis familiaris [1],10.5 mg/kg
Cc1ccccc1NC(=O)c1cc(CN2CCCC2)c(O)c(CN2CCCC2)c1,Dose,Canis familiaris [1],2.9 mg/kg
Oc1c(CN2CCCC2)cc(Nc2ccccc2)cc1CN1CCCC1,Dose,Canis familiaris [1],5 mg/kg
same,Dose,Canis familiaris [5],17.5 mg/kg
O=C(c1ccc(Cl)cc1)c1cc(CN2CCCC2)c(O)c(CN2CCCC2)c1,Dose,Canis familiaris [1],4.8 mg/kg
Oc1c(CN2CCCC2)cc(Nc2ncnc3ccccc23)cc1CN1CCCC1 [CHANGROLIN],Inhibition,Cavia porcellus,43%
same,Dose,Canis familiaris [1],5.5 mg/kg
O=C(Nc1cc(CN2CCCCC2)c(O)c(CN2CCCCC2)c1)c1ccccc1,Inhibition,Cavia porcellus,33%
same,Dose,Canis familiaris [1],3 mg/kg
O=C(/C=C/c1ccccc1)Nc1cc(CN2CCCC2)c(O)c(CN2CCCC2)c1,Dose,Canis familiaris [1],14 mg/kg
same,Dose,Canis familiaris [6],8 mg/kg
O=C(Nc1cc(CN2CCCC2)c(O)c(CN2CCCC2)c1)c1ccccc1,Dose,Canis familiaris [1],3.4 mg/kg
Cc1ccccc1C(=O)Nc1cc(CN2CCCC2)c(O)c(CN2CCCC2)c1,Dose,Canis familiaris [1],2.7 mg/kg
CN(C(=O)c1ccccc1)c1cc(CN2CCCC2)c(O)c(CN2CCCC2)c1,Inhibition,Cavia porcellus,5%
same,Dose,Canis familiaris [1],16.2 mg/kg
